In ChEMBL document CHEMBL3044755, “5-Methyl-1,2,3-thiadiazoles synthesized via ugi reaction and their fungicidal and antiviral activities” (J Agric Food Chem, 2010):

Legend:
Puccinia triticina = assay: Fungicidal activity against Puccinia triticina at 50 ug/ml by growth inhibition method; type: functional; conditions: read-out: GI
Procedure, shortened: (§1)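 Mycelial growth inhibition on potato dextrose agar. The panel covered Alternaria solani, Botrytis cinerea, Cercospora arachidicola, C. beticola, Colletotrichum lagenarium, Fusarium oxysporum, Gibberella zeae, Puccinia triticina, Phytophthora infestans, Physalospora piricola, Pellicularia sasakii and Rhizoctonia solani.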

Phytophthora infestans = assay: Fungicidal activity against Phytophthora infestans at 50 ug/ml by growth inhibition method; type: functional; conditions: read-out: GI; procedure, shortened: as §1
Tobacco mosaic virus [1] = assay: In vivo antiviral activity against Tobacco mosaic virus (TMV) infected tobacco leaves assessed as curative effect at 500 ug/ml treated after viral inoculation measured at 2-3 days after viral challenge; type: functional
Procedure, shortened: (§2)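 Curative test: whole six-leaf tobacco leaves rubbed with TMV (5.88 10-2 μg/mL), dried in greenhouse, then compound smeared on upper three leaves and solvent on lower three as control. Local lesions scored 2-3 days after inoculation, three repetitions. Inhibition (%) = (CK − A)/CK × 100 on mean lesion numbers.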

Rhizoctonia solani = assay: Fungicidal activity against Rhizoctonia solani at 50 ug/ml by growth inhibition method; type: functional; conditions: read-out: GI; procedure, shortened: as §1
Tobacco mosaic virus [2] = assay: In vivo antiviral activity against Tobacco mosaic virus (TMV) infected tobacco leaves assessed as protective effect at 100 ug/ml treated 12 hr before viral inoculation measured at 2-3 days after viral challenge; type: functional
Procedure, shortened: (§3)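 Six-leaf tobacco; compound solution smeared over whole leaves, dried in greenhouse, then after 12 h TMV (5.88 10-2 μg/mL) rubbed onto upper three leaves, with solvent on lower three leaves as control. Local lesions counted 2-3 days post-inoculation, three repetitions. Inhibition (%) = (CK − A)/CK × 100 from mean lesion numbers.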

Tobacco mosaic virus [3] = assay: In vitro antiviral activity against Tobacco mosaic virus (TMV) infected tobacco leaves at 100 ug/ml; type: functional
Colletotrichum lagenaria = assay: Fungicidal activity against Colletotrichum lagenaria at 50 ug/ml by growth inhibition method; type: functional; conditions: read-out: GI; procedure, shortened: as §1
Tobacco mosaic virus [4] = assay: In vivo antiviral activity against Tobacco mosaic virus (TMV) infected tobacco leaves assessed as curative effect at 100 ug/ml treated after viral inoculation measured at 2-3 days after viral challenge; type: functional; procedure, shortened: as §2
Tobacco mosaic virus [5] = assay: In vivo antiviral activity against Tobacco mosaic virus (TMV) infected tobacco leaves assessed as protective effect at 500 ug/ml treated 12 hr before viral inoculation measured at 2-3 days after viral challenge; type: functional; procedure, shortened: as §3
Nicotiana tabacum [6] = assay: Phytotoxicity against Nicotiana tabacum (tobacco) plant; type: organism-based; conditions: in vivo
[7] = system: Botryosphaeria berengeriana; assay: Fungicidal activity against Botryosphaeria berengeriana at 50 ug/ml by growth inhibition method; type: functional; conditions: read-out: GI; procedure, shortened: as §1
Alternaria solani = assay: Fungicidal activity against Alternaria solani at 50 ug/ml by growth inhibition method; type: functional; conditions: read-out: GI; procedure, shortened: as §1
Tobacco mosaic virus [8] = assay: In vitro antiviral activity against Tobacco mosaic virus (TMV) infected tobacco leaves at 500 ug/ml; type: functional
Nicotiana tabacum [9] = assay: Induction of systemic acquired resistance activity in TMV infected-Nicotiana tabacum (tobacco) leaves at 50 ug/ml; type: functional
Procedure, shortened: (§4)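 Tobacco/TMV system used for systemic acquired resistance induction. Inhibition ratio calculated from mean lesion numbers on inoculated leaves relative to corresponding control. Tiadinil and ribavirin run as controls.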

Cercospora beticola = assay: Fungicidal activity against Cercospora beticola at 50 ug/ml by growth inhibition method; type: functional; conditions: read-out: GI; procedure, shortened: as §1
Nicotiana tabacum [10] = assay: Induction of systemic acquired resistance activity in TMV infected-Nicotiana tabacum (tobacco) leaves at 100 ug/ml; type: functional; procedure, shortened: as §4
Tobacco mosaic virus [11] = assay: In vivo antiviral activity against Tobacco mosaic virus (TMV) infected tobacco leaves assessed as inactivation effect at 100 ug/ml co-treated with virus for 30 min before inoculation onto leaves measured at 2-3 days after viral challenge; type: functional
Procedure, shortened: (§5)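 TMV (5.88 10-2 μg/mL) mixed with equal volume of compound solution for 30 min, then rubbed onto upper three leaves of six-leaf tobacco; solvent on lower three leaves as control. Lesions counted 2-3 days later, three repetitions. Inhibition (%) = (CK − A)/CK × 100 from mean lesion counts.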

Thanatephorus cucumeris = assay: Fungicidal activity against Thanatephorus cucumeris at 50 ug/ml by growth inhibition method; type: functional; conditions: read-out: GI; procedure, shortened: as §1
Tobacco mosaic virus [12] = assay: In vivo antiviral activity against Tobacco mosaic virus (TMV) infected tobacco leaves assessed as inactivation effect at 500 ug/ml co-treated with virus for 30 min before inoculation onto leaves measured at 2-3 days after viral challenge; type: functional; procedure, shortened: as §5
Fusarium graminearum = assay: Fungicidal activity against Fusarium graminearum at 50 ug/ml by growth inhibition method; type: functional; conditions: read-out: GI; procedure, shortened: as §1
Mycosphaerella arachidis = assay: Fungicidal activity against Mycosphaerella arachidis at 50 ug/ml by growth inhibition method; type: functional; conditions: read-out: GI; procedure, shortened: as §1
Botrytis cinerea = assay: Fungicidal activity against Botryotinia fuckeliana at 50 ug/ml by growth inhibition method; type: functional; conditions: read-out: GI; procedure, shortened: as §1
Tobacco mosaic virus [13] = assay: In vitro antiviral activity against Tobacco mosaic virus (TMV) infected tobacco leaves at 200 ug/ml; type: functional
Fusarium oxysporum = assay: Fungicidal activity against Fusarium oxysporum at 50 ug/ml by growth inhibition method; type: functional; conditions: read-out: GI; procedure, shortened: as §1

Row | SMILES | inhibition of growth at 50 µg/mL (Puccinia triticina) | inhibition of growth at 50 µg/mL (Phytophthora infestans) | Activity (Tobacco mosaic virus [1]) | inhibition of growth at 50 µg/mL (Rhizoctonia solani) | Activity (Tobacco mosaic virus [2]) | inhibition at 100 µg/mL (Tobacco mosaic virus [3]) | inhibition of growth at 50 µg/mL (Colletotrichum lagenaria) | Activity (Tobacco mosaic virus [5]) | Activity (Nicotiana tabacum [6]) | inhibition of growth at 50 µg/mL [7] | inhibition of growth at 50 µg/mL (Alternaria solani) | inhibition at 500 µg/mL (Tobacco mosaic virus [8]) | Activity (Nicotiana tabacum [9]) | inhibition of growth at 50 µg/mL (Cercospora beticola) | Activity (Nicotiana tabacum [10]) | Activity (Tobacco mosaic virus [11]) | inhibition of growth at 50 µg/mL (Thanatephorus cucumeris) | Activity (Tobacco mosaic virus [12]) | inhibition of growth at 50 µg/mL (Fusarium graminearum) | inhibition of growth at 50 µg/mL (Mycosphaerella arachidis) | further results
1 | Cc1ccc(N(C(=O)c2nnsc2C)C(C(=O)NC2CCCCC2)c2cccc(Cl)c2)cc1F (stereo not given) | 14% | 44% | 40% | 39% | 29% | 14% | 0% | 67% | Non-toxic | 8% | 25% | 18% | 30% | 25% | 22% | 69% | 0% | 79% | 27% | 27% | Activity (Tobacco mosaic virus [4]): 0%
2 | Cc1ccc(N(C(=O)c2nnsc2C)C(C(=O)NC2CCCCC2)c2ccc(F)cc2)cc1F (stereo not given) | 0% | 25% | 52% | 2% | 6% | 24% | 14% | 17% | Non-toxic | 0% | 0% | 44% | 41% | 0% | 41% | 69% | 87% | 79% | 0% | 9% | Activity (Tobacco mosaic virus [4]): 20%
3 | Cc1cccc(C(C(=O)NC2CCCCC2)N(C(=O)c2nnsc2C)c2ccc(C)c(F)c2)c1 (stereo not given) | 0% | 1% | 38% | 37% | 10% | 44% | 0% | 8% | Non-toxic | 0% | 6% | 29% | 40% | 25% | 54% | 38% | 0% | 69% | 36% | 0% | Activity (Tobacco mosaic virus [4]): 29%
4 | Cc1ccc(N(C(=O)c2nnsc2C)C(C(=O)NC2CCCCC2)c2cccc(O)c2)cc1F (stereo not given) | 0% | 6% | 57% | 30% | 43% | 25% | 0% | 44% | Non-toxic | 0% | 0% | 48% | 32% | 25% | 76% | 44% | 0% | 67% | 14% | 0% | Activity (Tobacco mosaic virus [4]): 23%
5 | Cc1ccc(N(C(=O)c2nnsc2C)C(C(=O)NC(C)C)c2ccccc2C(F)(F)F)cc1F (stereo not given) | 0% | 44% | 44% | 17% | 5% | 57% | 36% | 44% | Non-toxic | 0% | 13% | 71% | 30% | 13% | 60% | 67% | 15% | 65% | 27% | 9% | Activity (Tobacco mosaic virus [4]): 32%
6 | Cc1ccc(N(C(=O)c2nnsc2C)C(C(=O)NC(C)C)c2ccc(O)cc2)cc1F (stereo not given) | 0% | 0% | 55% | 0% | 71% | 26% | 0% | 76% | Non-toxic | 0% | 0% | 35% | 36% | 0% | 7% | 51% | 4% | 72% | 0% | 0% | Activity (Tobacco mosaic virus [4]): 28%
7 | Cc1ccc(N(C(=O)c2nnsc2C)C(C(=O)NC(C)C)c2ccc(O)cc2)cc1Cl (stereo not given) |  | 23% |  |  | 8% |  | 10% | 36% | Non-toxic | 36% | 37% | 4% | 23% | 17% | 41% | 50% | 65% | 64% | 20% | 17% | inhibition of growth at 50 µg/mL (Botrytis cinerea): 76%; inhibition at 200 µg/mL (Tobacco mosaic virus [13]): 0%; inhibition of growth at 50 µg/mL (Fusarium oxysporum): 23%
